Assay results published in ChEMBL document CHEMBL3627693, “Novel aminotetrazole derivatives as selective STAT3 non-peptide inhibitors” (Eur J Med Chem, 2015).
pIC50: −log10 of the molar value. Calls of active or inactive are those of the source. The calls are words filed in the database; no cut-off is given here.

Tests used:
[1] = target: T1, Signal transducer and activator of transcription 3 (Homo sapiens, UniProt P40763); test: Inhibition of STAT3 (unknown origin) expressed in Oncostatin M induced human HeLa cells at 50 uM incubated for 1 hr by luciferase reporter gene assay; assay type: cell-based
T1 sequence (P40763 whole entry): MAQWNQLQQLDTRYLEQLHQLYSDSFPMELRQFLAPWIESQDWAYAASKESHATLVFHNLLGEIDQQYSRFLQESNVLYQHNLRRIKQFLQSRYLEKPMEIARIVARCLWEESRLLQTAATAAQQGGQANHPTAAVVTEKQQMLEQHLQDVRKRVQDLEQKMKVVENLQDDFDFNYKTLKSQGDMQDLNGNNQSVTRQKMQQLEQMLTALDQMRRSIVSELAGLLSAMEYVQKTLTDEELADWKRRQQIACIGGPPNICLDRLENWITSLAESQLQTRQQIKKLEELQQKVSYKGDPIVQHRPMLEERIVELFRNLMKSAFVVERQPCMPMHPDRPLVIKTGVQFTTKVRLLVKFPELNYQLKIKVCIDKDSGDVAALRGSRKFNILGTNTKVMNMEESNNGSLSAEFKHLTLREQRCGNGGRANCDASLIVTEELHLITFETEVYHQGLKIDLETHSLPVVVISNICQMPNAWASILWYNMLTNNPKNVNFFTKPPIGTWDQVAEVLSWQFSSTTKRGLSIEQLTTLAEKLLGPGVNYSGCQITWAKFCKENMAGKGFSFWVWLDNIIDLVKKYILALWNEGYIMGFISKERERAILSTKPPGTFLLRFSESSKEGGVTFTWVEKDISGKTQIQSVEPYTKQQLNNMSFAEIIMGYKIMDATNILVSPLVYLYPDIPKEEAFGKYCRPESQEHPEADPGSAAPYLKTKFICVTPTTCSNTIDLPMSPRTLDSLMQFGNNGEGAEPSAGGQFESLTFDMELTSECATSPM

HeLa = test: Cytotoxicity against human HeLa cells at 50 uM; assay type: cell-based
[2] = target: T2, Signal transducer and activator of transcription 1-alpha/beta (Homo sapiens) (UniProt P42224); test: Inhibition of STAT1 (unknown origin) expressed in IFN-gamma induced human HeLa cells at 50 uM incubated for 1 hr by luciferase reporter gene assay; assay type: cell-based
T2 sequence (whole entry): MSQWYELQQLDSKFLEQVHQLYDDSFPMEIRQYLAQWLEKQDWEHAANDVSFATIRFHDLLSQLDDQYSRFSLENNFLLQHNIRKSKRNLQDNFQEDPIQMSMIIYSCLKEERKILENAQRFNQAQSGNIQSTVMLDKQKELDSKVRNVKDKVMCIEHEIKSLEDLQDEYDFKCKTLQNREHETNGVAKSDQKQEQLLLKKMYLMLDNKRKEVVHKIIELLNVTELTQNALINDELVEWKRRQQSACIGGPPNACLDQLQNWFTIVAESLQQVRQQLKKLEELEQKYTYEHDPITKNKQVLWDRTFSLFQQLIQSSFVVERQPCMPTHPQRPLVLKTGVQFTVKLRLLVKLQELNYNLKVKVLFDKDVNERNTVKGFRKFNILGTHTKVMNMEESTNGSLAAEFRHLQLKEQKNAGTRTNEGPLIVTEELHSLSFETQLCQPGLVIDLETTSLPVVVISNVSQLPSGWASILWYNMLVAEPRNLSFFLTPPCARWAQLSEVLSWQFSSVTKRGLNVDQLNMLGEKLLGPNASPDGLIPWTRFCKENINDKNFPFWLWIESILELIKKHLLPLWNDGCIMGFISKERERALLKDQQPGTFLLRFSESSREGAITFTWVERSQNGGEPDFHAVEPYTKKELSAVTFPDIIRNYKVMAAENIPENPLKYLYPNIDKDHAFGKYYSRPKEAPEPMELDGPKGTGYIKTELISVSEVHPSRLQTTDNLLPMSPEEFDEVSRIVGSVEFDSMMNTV

[3] = target: T2, Signal transducer and activator of transcription 1-alpha/beta (Homo sapiens); test: Displacement of fluorescent peptide 5-FAM-G(pTyr)YIKTE- CONH2 from GST-tagged human STAT1b preincubated for 60 mins followed by fluorescent peptide addition measured after 30 mins by fluorescence polarization assay
How it was run: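 GST-tagged human STAT1b preincubated 60 min at room temperature with compound at various concentrations or vehicle in 50 mM NaCl, 10 mM Hepes pH 7.5, 1 mM EDTA, 0.01% Triton X-100, 2 mM DTT. Labelled peptide added to 10 nM final, 30 min room temperature. Fluorescence polarization read with excitation 480, emission 535.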

[4] = target: T1, Signal transducer and activator of transcription 3; test: Displacement of fluorescent peptide 5-FAM-G(pTyr)LPQTV-CONH2 from GST-tagged full-length human STAT3 preincubated for 60 mins followed by fluorescent peptide addition measured after 30 mins by fluorescence polarization assay
How it was run: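 Full-length GST-STAT3 (100 nM) preincubated 60 min at room temperature with compound at various concentrations or vehicle, in 50 mM NaCl, 10 mM Hepes pH 7.5, 1 mM EDTA, 0.01% Triton X-100, 2 mM DTT. Labelled peptide then added to 10 nM final, 30 min room temperature. FP read with excitation 480, emission 535 (P and S pol).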

MDA-MB-231 [5] = test: Cytotoxicity against human MDA-MB-231 cells transfected with STAT3C assessed as decrease in cell proliferation after 72 hrs by MTT assay; assay type: functional, cell-based
[6] = target: T1, Signal transducer and activator of transcription 3; settings: HeLa, 100 uM
CD4-positive T cell [7] = test: Induction of polarization of C57BL/6 mouse spleen naive CD4+ lymphocytes into Treg lymphocytes assessed as decrease in ROR-gamma-t transcription at 50 uM; assay type: functional, tissue-based
CD4-positive T cell [8] = test: Induction of polarization of C57BL/6 mouse spleen naive CD4+ lymphocytes into Th1 lymphocytes assessed as decrease in Tbet transcription; assay type: functional, tissue-based
MDA-MB-231 [9] = test: Cytotoxicity against human MDA-MB-231 cells assessed as decrease in cell proliferation after 72 hrs by MTT assay; assay type: functional, cell-based
CD4-positive T cell [10] = test: Induction of polarization of C57BL/6 mouse spleen naive CD4+ lymphocytes into Th17 lymphocytes assessed as decrease in ROR-gamma-t transcription at 50 uM; assay type: functional, tissue-based
[11] = target: T1, Signal transducer and activator of transcription 3; settings: HeLa, 100 uM; remark: listed apart in the source
CD4-positive T cell [12] = test: Induction of polarization of C57BL/6 mouse spleen naive CD4+ lymphocytes into Th17 lymphocytes assessed as decrease in FoxP3 transcription at 50 uM; assay type: functional, tissue-based
CD4-positive T cell [13] = test: Induction of polarization of C57BL/6 mouse spleen naive CD4+ lymphocytes into Treg lymphocytes assessed as decrease in FoxP3 transcription at 50 uM; assay type: functional, tissue-based
PBL = test: Induction IFN-gamma production in human PBL cells co-cultured with HT29 cells at 50 uM after 24 hrs by ELISA; assay type: functional, cell-based
[14] = target: T1, Signal transducer and activator of transcription 3; test: Inhibition of STAT3 (unknown origin) expressed in Oncostatin M induced human HeLa cells incubated for 1 hr by luciferase reporter gene assay
B9 = test: Cytotoxicity against mouse B9 cells assessed as decrease in cell proliferation at 50 uM after 72 hrs by MTT assay; assay type: functional, cell-based

SMILES | inhibition [1] | inhibition [2] [%] | other results
Brc1cc2c(cc1COc1ccc(-c3nn[nH]n3)cc1)OCO2 | Active |  | Activity (HeLa): Toxic
COc1cc(CNCC(=O)O)cc(Cl)c1OCc1ccc([N+](=O)[O-])cc1 | 15.3% | 13.1 | Activity [3]: Active
COc1cc(C=O)cc(Cl)c1OCc1ccc(C)cc1 | 52.4% | 31.4 | Activity [4]: Active; Activity [3]: Active
COc1cc(CNc2nn[nH]n2)cc(Cl)c1OCc1ccc(C)cc1 | 53.9% | 11.1 | Activity [4]: Active; Activity [3]: inactive
COc1cc(C=O)cc(Cl)c1OCc1ccc([N+](=O)[O-])cc1 | 66.4% | 62.3 | Activity [4]: Active; Activity [3]: Active
COc1cc(CNc2nn[nH]n2)cc(Cl)c1OCc1ccc(OC2CCOCC2)cc1 | 4.1% | 0 | 
CCOc1cc(/C=C(\C#N)C(=O)NC2CCCCC2C)ccc1OCC(=O)O (stereo not drawn) | Active |  | Activity (HeLa): Toxic
CCCCCCOc1cc(COc2c(Cl)cc(CNc3nn[nH]n3)cc2OC)ccc1[N+](=O)[O-] | 60.1% | 59.3 | 
Oc1cc(CNc2nn[nH]n2)cc(Cl)c1OCc1ccccc1 | 30.8% | 20.4 | 
COc1cc(CNc2nn[nH]n2)cc(Cl)c1OCc1ccc(OC(F)(F)F)cc1 | 51.1% | 11.7 | 
COc1cc(CC(C(=O)O)C(=O)O)cc(Cl)c1OCc1ccc(C)cc1 | 14.8% | 24.5 | 
COc1cc(CNc2nn[nH]n2)cc(Cl)c1OCc1cccc(C(=O)O)c1 | 36.9% | 10 | 
COc1cc(CNc2nn[nH]n2)cc(Cl)c1OCc1ccc([N+](=O)[O-])cc1 | 70.2% | 15.7 | Activity (MDA-MB-231 [5]): inactive; inhibition [6]: Active; Activity (CD4-positive T cell [7]): Active; Activity (CD4-positive T cell [8]): inactive; Activity [4]: Active; Activity (MDA-MB-231 [9]): Dose-dependent effect; Activity (CD4-positive T cell [10]): Active; inhibition [11]: Active; Activity (CD4-positive T cell [12]): Active; Activity (CD4-positive T cell [13]): Active; Activity (PBL): Active; pIC50 [14]: 4.59; Activity (B9): Dose-dependent effect; Activity [3]: inactive
COc1cc(CNc2nn[nH]n2)cc(Cl)c1OCc1cccc([N+](=O)[O-])c1 | 40.1% | 9.2 | Activity [4]: Active
COc1cc(CNc2nn[nH]n2)cc(Br)c1OCc1ccc([N+](=O)[O-])cc1 | 48% | 0 | 
COc1cc(NC#N)cc(Cl)c1OCc1ccc(C)cc1 | 50.2% | 10.8 | Activity [4]: inactive; Activity [3]: Active

SMILES | inhibition [1] | inhibition [2] [%] | other results
COc1cc(CNc2nn[nH]n2)cc(Cl)c1OCc1cccc(COc2ccccc2)c1 | 0.7% | 0 | 
COc1cc(CN(CC(=O)O)Cc2cc(Cl)c(OCc3ccc(C)cc3)c(OC)c2)cc(Cl)c1OCc1ccc(C)cc1 | 54.7% | 46 | 
COc1cc(CNc2nn[nH]n2)cc(OC)c1OCc1ccc([N+](=O)[O-])cc1 | 45.1% | 19.2 | 
COC(=O)c1ccc(COc2c(Cl)cc(CNc3nn[nH]n3)cc2OC)cc1 | 51.5% | 0 | 
COc1cc(CNc2nn[nH]n2)cc(I)c1OCc1ccc([N+](=O)[O-])cc1 | 52.1% | 0 | 
COc1cc(CN2C(=O)c3ccccc3C2=O)cc(Cl)c1OCc1ccc([N+](=O)[O-])cc1 | 95.9% | 44.5 | 
COc1cc(CNc2nn[nH]n2)cc(Cl)c1OCc1ccc(C#N)cc1 | 37.4% | 13.2 | 
COc1cc(CNc2nn[nH]n2)cc(Cl)c1OCc1ccc(SC)cc1 | 0% | 9.7 | 
COc1cc(CNc2nn[nH]n2)cc(Cl)c1OCc1ccc(Cl)cc1 | 37.6% | 4.4 | 
COc1c(OCc2ccc([N+](=O)[O-])cc2)c(Cl)cc(CNc2nn[nH]n2)c1[N+](=O)[O-] | 19.6% | 16.5 | 
COc1cc(CC(C(=O)O)c2nn[nH]n2)cc(Cl)c1OCc1ccc(C)cc1 (stereo not drawn) | 40.2% | 12.9 | 
COc1cc(CNc2nn[nH]n2)cc([N+](=O)[O-])c1OCc1ccc([N+](=O)[O-])cc1 | 36% | 6.4 | 
COc1cc(CNc2nn[nH]n2)cc(Cl)c1OCc1ccc(-c2csc(C)n2)cc1 | 0% | 0 | 
COC(=O)c1cccc(COc2c(Cl)cc(CNc3nn[nH]n3)cc2OC)c1 | 49.2% | 0 | 
COc1cc(CNC#N)cc(Cl)c1OCc1ccc([N+](=O)[O-])cc1 | 91.8% | 48.8 | Activity [4]: Active; Activity [3]: Active
